In experiment [1] the target is T1, Cathepsin K (Homo sapiens, UniProt P43235).
T1 sequence (P43235 whole entry): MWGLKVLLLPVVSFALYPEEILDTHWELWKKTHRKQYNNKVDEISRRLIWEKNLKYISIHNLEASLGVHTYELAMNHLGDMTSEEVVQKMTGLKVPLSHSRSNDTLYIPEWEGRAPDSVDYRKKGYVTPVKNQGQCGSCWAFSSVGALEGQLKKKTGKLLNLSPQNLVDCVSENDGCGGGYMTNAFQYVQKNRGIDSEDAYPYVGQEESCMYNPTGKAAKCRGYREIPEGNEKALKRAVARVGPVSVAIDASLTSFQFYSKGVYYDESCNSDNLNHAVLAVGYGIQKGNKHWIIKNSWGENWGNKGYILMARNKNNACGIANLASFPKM
Briefly: In vitro inhibition of human Cathepsin K. As to conditions: read-out: Ki app.

In experiment [2] the target is T2, Cathepsin K (Homo sapiens) (UniProt P43235).
T2 sequence (whole entry): T1 sequence (P43235 whole entry)
Briefly: (§1) Inhibitory activity tested against human Cathepsin K.

The target in a further experiment is Procathepsin L (Homo sapiens, UniProt P07711). Kind of experiment: Inhibition of human Cathepsin L. As to conditions: read-out: Ki app.
Sequence of Procathepsin L (P07711 whole entry): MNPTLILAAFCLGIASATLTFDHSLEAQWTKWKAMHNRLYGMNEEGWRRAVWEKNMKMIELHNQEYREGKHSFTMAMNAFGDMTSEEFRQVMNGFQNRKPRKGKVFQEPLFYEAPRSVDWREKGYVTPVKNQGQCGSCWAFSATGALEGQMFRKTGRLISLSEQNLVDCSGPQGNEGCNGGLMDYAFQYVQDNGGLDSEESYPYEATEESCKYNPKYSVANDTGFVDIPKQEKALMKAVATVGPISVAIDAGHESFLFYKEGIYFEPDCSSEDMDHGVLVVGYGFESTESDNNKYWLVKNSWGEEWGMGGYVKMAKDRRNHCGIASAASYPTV
The target in another experiment is Cathepsin S (Homo sapiens, UniProt P25774). Briefly: Inhibition of human Cathepsin S. As to conditions: read-out: Ki app. The method in brief:
(§2)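 Fluorogenic AMC-substrate assay in 100 mM acetate, 20 mM cysteine, 5 mM EDTA, pH 5.5, with 10% final DMSO. […] Apparent Ki values were determined.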

The next experiment concerns the target Cathepsin B (Homo sapiens, UniProt P07858). Briefly: Inhibitory activity tested against human Cathepsin B. As to conditions: read-out: Ki app. The method in brief:
as §2

The target in experiment [3] is T1, Cathepsin K. The experiment is described as §1.

Each structure is given as a SMILES string. pKi: −log10 of the molar value.

Sequence of Cathepsin S (P25774 whole entry): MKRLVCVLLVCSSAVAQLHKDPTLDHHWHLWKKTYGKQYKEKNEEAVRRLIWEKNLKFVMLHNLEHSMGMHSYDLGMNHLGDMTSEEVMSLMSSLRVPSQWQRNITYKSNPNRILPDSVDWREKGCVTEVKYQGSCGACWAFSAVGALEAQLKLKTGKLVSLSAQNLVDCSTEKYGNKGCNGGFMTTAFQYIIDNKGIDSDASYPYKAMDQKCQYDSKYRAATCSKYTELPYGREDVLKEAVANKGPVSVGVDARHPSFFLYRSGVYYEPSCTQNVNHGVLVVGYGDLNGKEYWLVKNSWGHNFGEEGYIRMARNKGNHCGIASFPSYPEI

In the case of `CC(C)C[C@H](NC(=O)OCc1ccccc1)C(=O)NC1CN(C(=O)[C@H](CC(C)C)N(C)C(=O)OCc2ccccc2)CC1=O` (stereo not given in full), the negative logarithm of the Ki (pKi) (commonly the negative decadic logarithm of the Ki, by convention in mol/L) at Cathepsin K [1] is 9.22.
`CCCOC[C@@H](O)[C@H](CC(C)C)NC(=O)[C@H](CC(C)C)NC(=O)OCc1ccccc1` displayed a K inact/I in experiment [2] of 4100 M⁻¹ s⁻¹.
Consider `CC(=O)N1CC(=O)C(NC(=O)[C@H](CC(C)C)NC(=O)OCc2ccccc2)C1` (stereo not given in full), for which the pKi is 6.24 at Procathepsin L, 6.60 on Cathepsin K [1] and 6.32 on Cathepsin S.
In the case of `CC(C)C[C@H](NC(=O)OCc1ccccc1)C(=O)NC1COCC1=O` (stereo not given in full), the pKi on Procathepsin L is 5.59; on Cathepsin S, 6.51; at Cathepsin B, less than 5.00.
For `CC(C)C[C@H](NC(=O)OCc1ccccc1)C(=O)NC1CCN(C(=O)[C@H](CC(C)C)N(C)C(=O)OCc2ccccc2)CC1=O` (stereo not given in full), the pKi on Cathepsin K [1] is 8.72.
On to `CN[C@@H](CC(C)C)C(=O)N1CC(=O)[C@@H](NC(=O)[C@H](CC(C)C)NC(=O)OCc2ccccc2)C1`, for which the pKi at Procathepsin L is 6.40; on Cathepsin K [1], 7.11; on Cathepsin S, 6.54; on Cathepsin B, 5.14.
Turning to `COCC(=O)[C@H](CC(C)C)NC(=O)[C@H](CC(C)C)NC(=O)OCc1ccccc1`, the pKi at Cathepsin K [3] was 7.10.
On to `CC(=O)N1CCC(NC(=O)[C@H](CC(C)C)NC(=O)OCc2ccccc2)C(=O)C1` (stereo not given in full), for which the pKi at Cathepsin K [1] was 6.64.
The compound `CC(C)C[C@H](NC(=O)c1cc2ccccc2s1)C(=O)NC1COCCC1=O` (stereo not given in full) had a pKi on Cathepsin K [3] of 6.25.
Regarding `CC(C)C[C@H](NC(=O)c1ccc2ccccc2n1)C(=O)NC1COCC1=O` (stereo not given in full), the pKi is 6.60 at Procathepsin L, 5.96 at Cathepsin S and 5.11 at Cathepsin B.
As to `CC(C)C[C@H](NC(=O)OCc1ccccc1)C(=O)NC1CCCC1=O` (stereo not given in full), the pKi at Procathepsin L, on Cathepsin K [1], on Cathepsin S and on Cathepsin B was less than 5.00 throughout.
Regarding `CC(C)C[C@H](NC(=O)OCc1ccccc1)C(=O)NC1CCOCC1=O` (stereo not given in full), the pKi was 6.82 on Cathepsin K [1], 6.28 at Cathepsin S and less than 5.00 on Cathepsin B.
In the case of `CC(C)C[C@H](NC(=O)OCc1ccccc1)C(=O)NC1CCN(C(=O)[C@H](CC(C)C)NC(=O)OCc2ccccc2)CC1=O` (stereo not given in full), the pKi on Cathepsin S is 8.10.
`CC(C)C[C@H](NC(=O)OCc1ccccc1)C(=O)NC1CCOCC1O` (stereo not given in full): the pKi on Procathepsin L, at Cathepsin K [1] and on Cathepsin S was less than 6.00 in each case.
As to `CC(C)C[C@H](NC(=O)OCc1ccccc1)C(=O)NC1CCCCC1=O` (stereo not given in full), the pKi at Procathepsin L, on Cathepsin K [1], on Cathepsin S and at Cathepsin B was less than 5.00 each time.
Take `CC(C)C[C@H](NC(=O)OCc1ccccc1)C(=O)NC1COCC1O` (stereo not given in full): the pKi at Procathepsin L, at Cathepsin K [1] and on Cathepsin S was less than 6.00 throughout.
Turning to `CC(C)C[C@H](NC(=O)c1cc2ccccc2s1)C(=O)NC1CCOCC1=O` (stereo not given in full), the pKi on Cathepsin K [3] is 7.96.
On to `COCC(=O)[C@H](C)NC(=O)[C@H](CC(C)C)NC(=O)OCc1ccccc1`, for which the negative logarithm of the Ki (pKi) on Cathepsin B was less than 6.00.
On to `CC(C)C[C@@H](CN1CC(=O)C(NC(=O)[C@H](CC(C)C)NC(=O)c2ccc3cccnc3c2)C1)NC(=O)OCc1ccccc1` (stereo not given in full), for which the results for the pKi at Cathepsin K [1] and on Cathepsin B were 8.80 and 7.34, respectively.
With `CC(C)C[C@@H](C(=O)NC1CN(C(=O)[C@H](CC(C)C)N(C)C(=O)OCc2ccccc2)CC1=O)N(C)C(=O)OCc1ccccc1` (stereo not given in full), the figures for the pKi on Cathepsin K [1], at Cathepsin S and on Cathepsin B were 6.74, 7.29 and 5.59, respectively.
As to `CC(C)C[C@H](NC(=O)OCc1ccccc1)C(=O)NC1CN(C(=O)[C@H](CC(C)C)NC(=O)OCc2ccccc2)CC1=O` (stereo not given in full), at Cathepsin S, the pKi was 7.05.

Values taken from ChEMBL document CHEMBL1134358, “Cyclic ketone inhibitors of the cysteine protease cathepsin K” (J Med Chem, 2001).
